Data on two compounds can be found in publication PMC3005847 (Biochemistry, 2010).

Residue numbers refer to the chain shown, from its start.

Test [1] concerns the target T1, T. foetus IMPDH wild-type (Tritrichomonas foetus, UniProt P50097). The note with it: cited from earlier work.
Another test deals with T2, T. foetus IMPDH E323A (Tritrichomonas foetus, UniProt P50097, E323A).
T2 sequence (P50097 1-503 E323A): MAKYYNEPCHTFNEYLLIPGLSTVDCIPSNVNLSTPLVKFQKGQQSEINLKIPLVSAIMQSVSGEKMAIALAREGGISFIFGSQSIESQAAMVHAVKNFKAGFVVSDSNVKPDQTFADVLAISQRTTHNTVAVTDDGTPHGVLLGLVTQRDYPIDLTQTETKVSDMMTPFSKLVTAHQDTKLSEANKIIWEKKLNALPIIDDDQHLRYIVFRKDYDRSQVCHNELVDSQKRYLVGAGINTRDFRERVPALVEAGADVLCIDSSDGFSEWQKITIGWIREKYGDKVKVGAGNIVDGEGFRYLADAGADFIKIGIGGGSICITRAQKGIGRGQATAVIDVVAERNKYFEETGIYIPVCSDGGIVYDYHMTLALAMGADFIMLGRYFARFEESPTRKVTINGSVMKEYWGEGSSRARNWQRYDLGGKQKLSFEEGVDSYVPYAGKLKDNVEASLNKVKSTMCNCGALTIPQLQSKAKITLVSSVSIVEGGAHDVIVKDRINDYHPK
The experiment in a line: Steady-state kinetics, E323A. The class given is biochemical. The note with it: read-out: Km NAD^+, pH 8.0, 25 °C.

The target in test [2] is T3, T. foetus IMPDH R322E (Tritrichomonas foetus, UniProt P50097, R322E).
T3 sequence (P50097 1-503 R322E): T2 sequence (P50097 1-503 E323A) with R322E, A323E
Description: Steady-state kinetics, R322E. It is filed as biochemical. As to conditions: read-out: Km NAD^+, pH 8.0, 25 °C. The procedure, abridged:
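Mutant enzyme was expressed in IMPDH-deficient E. coli H712 and IMP-affinity purified. Assay buffer was 50 mM Tris-Cl pH 8.0, 100 mM KCl, 1 mM DTT, at 25 °C. NADH production was monitored at 340 nm (ε = 6.22 mM−1cm−1). Initial velocities were fitted to Michaelis–Menten or to a form with uncompetitive substrate inhibition, giving Km.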

Test [3] has as its target T1, T. foetus IMPDH wild-type. The experiment in a line: Equilibrium dissociation constant by intrinsic protein fluorescence, wild-type. The class given is binding. The note with it: corrected for non-specific quenching, assay buffer, 25 °C.
In a further test the target is T4, T. foetus IMPDH R322A (Tritrichomonas foetus, UniProt P50097, R322A).
T4 sequence (P50097 1-503 R322A): T2 sequence (P50097 1-503 E323A) with R322A, A323E
The experiment in a line: Steady-state kinetics, R322A. The class given is biochemical. The note with it: read-out: Km NAD^+, pH 8.0, 25 °C.

For test [4], the target named is T3, T. foetus IMPDH R322E. The experiment in a line: Equilibrium dissociation constant by intrinsic protein fluorescence, R322E. The note with it: assay buffer, 25 °C. It is filed as binding. The procedure, abridged:
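NAD+ titrated into 0.2–0.3 µM R322E enzyme. The enzyme was expressed in IMPDH-deficient E. coli H712 and IMP-affinity purified. Assay buffer was 50 mM Tris-Cl pH 8.0, 100 mM KCl, 1 mM DTT, at 25 °C. Intrinsic protein fluorescence read at ex 295 / em 344 nm, corrected for inner-filter effect. Nonspecific quenching measured by titrating ligand into L-tryptophan. Kd taken from the corrected binding curve.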

For the next test, the target named is T5, T. foetus IMPDH Q324A (Tritrichomonas foetus, UniProt P50097, Q324A).
T5 sequence (P50097 1-503 Q324A): T2 sequence (P50097 1-503 E323A) with A323E, Q324A
Description: Steady-state kinetics, Q324A. It is filed as biochemical.

The target in test [5] is T3, T. foetus IMPDH R322E. Description: Multiple-inhibitor kinetics with tiazofurin and ADP, R322E. It is filed as biochemical. The note with it: R322E relative to wild-type. The procedure, abridged: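 Mutant enzymes were expressed in IMPDH-lacking E. coli H712 and purified by IMP-affinity chromatography. Tiazofurin and ADP were varied together in assay buffer (50 mM Tris-Cl pH 8.0, 100 mM KCl, 1 mM DTT) at 25 °C. NADH formation was followed at 340 nm. Initial velocities were fitted to a two-inhibitor equation giving Ki, Kj and interaction constant α.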

For orientation: Km means the substrate concentration at which the rate is half of its maximum. Usually Kd stands for a measure of binding affinity in units of concentration. Read a high Kd as lower affinity. In the case of `NC(=O)c1ccc[n+]([C@@H]2O[C@H](COP(=O)([O-])OP(=O)(O)OC[C@H]3O[C@@H](n4cnc5c(N)ncnc54)[C@H](O)[C@@H]3O)[C@@H](O)[C@H]2O)c1` [NAD^+], the Km was 150 ± 30 µM in test [1] (read-out: Km NAD^+); 300 ± 20 µM at T. foetus IMPDH E323A; 2600 ± 700 µM at T. foetus IMPDH R322E [2]; 910 ± 90 µM on T. foetus IMPDH R322A; 120 ± 20 µM at T. foetus IMPDH Q324A (read-out: Km NAD^+, pH 8.0, 25 °C). Besides, the “Kii NAD^+” value in test [1] (uncompetitive substrate inhibition) was 7 ± 2 mM; on T. foetus IMPDH Q324A (uncompetitive substrate inhibition, pH 8.0, 25 °C) it was 2.4 ± 0.3 mM. In addition, the Kd stood at 27 ± 6 µM in test [3] and 37 ± 10 µM on T. foetus IMPDH R322E [4].
Turning to `NC(=O)c1csc([C@@H]2O[C@H](CO)[C@@H](O)[C@H]2O)n1` [TAZ, tiazofurin], the “Decrease in affinity of tiazofurin caused by the mutation (factor)” value on T. foetus IMPDH R322E [5] is above 3.
